Published values pooled from the literature.
Compare with care: the assays were run in different laboratories.
Organism: Klebsiella pneumoniae
Observed: microbial growth

CC(C)(O/N=C(\C(=O)N[C@@H]1C(=O)N2C(C(=O)[O-])=C(C[n+]3ccccc3)CS[C@H]12)c1csc(N)n1)C(=O)O  MIC (18 h; clinical isolate): > 128 µg/mL
COc1cc(Cc2cnc(N)nc2N)cc(OC)c1OC  MIC (broth dilution; ATCC700603): 20 µM
Cc1c(CN(C)C(=O)/C=C/c2cnc3c(c2)CC(CCN)C(=O)N3)oc2ccccc12.Cl (stereo not drawn)  MIC (broth dilution; BAA2342): 16 µg/mL
CCCCCCC#Cc1cncc(-c2nnc(SCc3ccc(Cl)cc3)n2C2CC2)c1  MIC: ≥ 20 µg/mL
C/C(=C\c1ccc(C#N)cc1)C(=O)Nc1ccc(C(=O)N[C@@H](CC(N)=O)C(=O)Nc2ccc(C(=O)Nc3ccc(C(=O)Nc4ccc(C(=O)O)cc4)c(O)c3OC(C)C)cc2)cc1  MIC (DSM30104): > 64 µg/mL
Cc1c(CN(C)C(=O)/C=C/c2cnc3c(c2)CC(NC(=O)OC(C)(C)C)C(=O)N3)oc2ccccc12 (stereo not drawn)  MIC (broth dilution): > 32 µg/mL
CC[C@H]1OC(=O)[C@H](C)[C@@H](O[C@H]2C[C@@](C)(OC)[C@@H](O)[C@H](C)O2)[C@H](C)[C@@H](O[C@@H]2O[C@H](C)C[C@H](N(C)C)[C@H]2O)[C@](C)(OC)C[C@@H](C)C(=O)[C@H](C)[C@@H](O)[C@]1(C)O  MIC (broth dilution; ATCC700603): 80 µM
CNC(C)C1CCC(N)C(OC2C(N)CC(N)C(OC3OCC(C)(O)C(NC)C3O)C2O)O1 (stereo not drawn)  MIC: 0.25 µg/mL
CO[C@@H]1[C@@H](OC(N)=O)[C@@H](O)[C@H](Oc2ccc3c(O)c(NC(=O)c4ccc(O)c(CC=C(C)C)c4)c(=O)oc3c2C)OC1(C)C  MIC (broth dilution; ATCC700603): 160 µM
CC(=O)NCN1N=C(C)C(=NNn2c(-c3ccccc3)nc3ccccc3c2=O)C1=O  MIC (broth dilution; 24 h): 59.9 µM
O=[N+]([O-])c1ccc(/C=N/Nc2nc(Nc3ccccc3)nc(N3CCOCC3)n2)o1  MIC: > 120 µM
O=C(Nc1ccc(F)c(Cl)c1)c1cc(Cl)ccc1O  MIC (broth dilution; BAA1705): > 64 µg/mL
CC1=NN(CNc2ccccc2[N+](=O)[O-])C(=O)C1=NNn1c(-c2ccccc2)nc2ccccc2c1=O  MIC (broth dilution; 24 h): 50.4 µM
NCCCNC1CCCCc2c1[nH]c1ccc(Br)cc21 (stereo not drawn)  MIC (broth dilution; ATCC10031): 8 µg/mL
CO[C@H]1/C=C/O[C@@]2(C)Oc3c(C)c(O)c4c(O)c(c(/C=N/N5CCN(C)CC5)c(O)c4c3C2=O)NC(=O)/C(C)=C\C=C\[C@H](C)[C@H](O)[C@@H](C)[C@@H](O)[C@@H](C)[C@H](OC(C)=O)[C@@H]1C  MIC (broth dilution; ATCC700603): 10 µM
CN(C)[C@@H]1C(O)=C(C(N)=O)C(=O)[C@@]2(O)C(O)=C3C(=O)c4c(cc5ccc(CN6CC(C#N)C6)cc5c4O)C[C@H]3C[C@@H]12  MIC (broth dilution; ATCC13883): 16 µg/mL
CC1(C)S[C@@H]2[C@H](/N=C/N3CCCCCC3)C(=O)N2[C@H]1C(=O)O  MIC (broth dilution; ATCC700603): 2.5 µM
CCCCCCC#Cc1cncc(-c2nnc(SCc3ccc([N+](=O)[O-])o3)n2C)c1  MIC: ≥ 20 µg/mL
